Measurements collected from several papers.
Protocols differ between the studies behind these lines.
Organism: Escherichia coli
Observed: microbial growth

CO/N=C(\C(=O)N[C@@H]1C(=O)N2C(C(=O)[O-])=C(C[N+]3(C)CCCC3)CS[C@H]12)c1csc(N)n1
MIC: ≤ 0.12 µg/mL

Cc1ccc2[nH]nc(-c3nnc(Nc4ccc(F)cc4)s3)c2c1
MIC (ATCC25922): 51.9 µg/mL

CCN1CCC(CCNCc2cc3cc(-c4ccccc4)ccc3nc2SCc2ccccc2)CC1
MIC (broth dilution): 8 µg/mL

CN(C)c1cc(NC(=O)CNC(C)(C)C)c(O)c2c1C[C@H]1C[C@H]3[C@H](N(C)C)C(O)=C(C(N)=O)C(=O)[C@@]3(O)C(O)=C1C2=O
MIC: ≤ 0.5 µg/mL

O=C1/C(=C/c2ccc3ccccc3c2O)NC(=S)N1c1ccccc1
MIC (broth dilution; ATCC25 ATCC25922): 16 µg/mL

CC(=O)OCc1nn(C)c2nc(N)[nH]c(=O)c2c1=O
MIC (broth dilution; BW25113; 18 h): 25 µg/mL

O=C(O)c1cn(C2CC2)c2cc(N3CCNCC3)c(F)cc2c1=O
MIC (broth dilution; ATCC25922): 4 µg/mL

CNC(C)C1CCC(N)C(OC2C(N)CC(N)C(OC3OCC(C)(O)C(NC)C3O)C2O)O1 (stereo not drawn)
MIC (broth dilution): 2 µg/mL

N#CC(C#N)=C1SC(C(=O)c2ccc(Nc3cnccn3)cc2)=NN1c1ccccc1
MIC (broth dilution; ATCC10536): 50 µg/mL

COc1ccc2ccc(O)c(/C=N/[C@H]3CCCC[C@H]3/N=C/c3ccc(-c4ccccc4)cc3O)c2c1
MIC (broth dilution): > 40 µM

[H]/N=C(/N)N[C@H]1[C@H](O)[C@@H](O)[C@H](O[C@@H]2O[C@@H](C)[C@](O)(C=O)[C@H]2O[C@@H]2O[C@@H](CO)[C@H](O)[C@@H](O)[C@@H]2NC)[C@@H](N/C(N)=N\[H])[C@@H]1O
MIC (broth dilution; ATCC25 ATCC25922): 20 µg/mL

Brc1ccc2nc(SCc3ccccc3)c(CNCc3ccc(CN4CCCC4)cc3)cc2c1
MIC (broth dilution): > 128 µg/mL

Cc1ccc2[nH]nc(-c3nnc(Nc4ccc(O)cc4)s3)c2c1
MIC (ATCC25922): 64.7 µg/mL

COc1ccc2ccc(O)c(/C=N/[C@H]3CCCC[C@H]3/N=C/c3ccc(OCCN4CCCCC4)cc3O)c2c1
MIC (broth dilution): > 40 µM

[H]/N=C(\N/C(=N/[H])NCCCCCCNC(=N)NC(=N)Nc1ccc(Cl)cc1)Nc1ccc(Cl)cc1
MIC: 0.5 µM

CCOC(=O)C(C)c1n[nH]c2nc(N)[nH]c(=O)c2c1=O (stereo not drawn)
MIC (broth dilution; BW25113; 18 h): > 100 µg/mL

Cc1ccc2[nH]nc(-c3nnc(Nc4ccc(Cl)c(Cl)c4)s3)c2c1
MIC (ATCC25922): 140 µg/mL

C[C@@H](O)[C@H]1C(=O)N2C(C(=O)O)=C(S[C@@H]3CN[C@H](C(=O)N(C)C)C3)[C@H](C)[C@H]12
MIC (broth dilution; ATCC25922): < 0.5 µg/mL

CCN1CCC(CCNCc2cc3cc(OC)c(OC)c(OC)c3nc2SCc2ccccc2)CC1
MIC (broth dilution): > 128 µg/mL

CC[C@H]1OC(=O)[C@H](C)[C@@H](O[C@H]2C[C@@](C)(OC)[C@@H](O)[C@H](C)O2)[C@H](C)[C@@H](O[C@@H]2O[C@H](C)C[C@H](N(C)C)[C@H]2O)[C@](C)(O)C[C@@H](C)CN(C)[C@H](C)[C@@H](O)[C@]1(C)O
MIC (ATCC25922): < 98 µg/mL

c1ccc(CSc2nc3ccccc3cc2CNCc2ccc(CN3CCCC3)cc2)cc1
MIC (broth dilution): > 128 µg/mL

N=c1sc(C(=O)c2ccc(Nc3cnccn3)cc2)nn1-c1ccc([N+](=O)[O-])cc1
MIC (broth dilution; ATCC10536): 6.25 µg/mL

C[C@@H](O)[C@H]1C(=O)N2C(C(=O)O)=C(S[C@@H]3CN[C@H](C(=O)N(C)C)C3)[C@H](C)[C@H]12
MIC (ATCC25922; drug-resistant strain): 0.15 µg/mL

CO[C@H]1/C=C/O[C@@]2(C)Oc3c(C)c(O)c4c(O)c(c(/C=N/N5CCN(C)CC5)c(O)c4c3C2=O)NC(=O)/C(C)=C\C=C\[C@H](C)[C@H](O)[C@@H](C)[C@@H](O)[C@@H](C)[C@H](OC(C)=O)[C@@H]1C
MIC (broth dilution): 8 µM

Cc1ccc2[nH]nc(-c3nnc(Nc4ccc(Cl)c(Br)c4)s3)c2c1
MIC (ATCC25922): 247 µg/mL

C[C@H]1COc2c(N3CCN(C)CC3)c(F)cc3c(=O)c(C(=O)O)cn1c23
MIC: ≤ 0.12 µg/mL

CC(=O)C1=NN(c2ccc([N+](=O)[O-])cc2)C(=C(C#N)C(=O)c2ccc(Nc3cnccn3)cc2)S1
MIC (broth dilution; ATCC10536): 6.25 µg/mL

CN1CCN(CCNCc2cc3cc(-c4ccccc4)ccc3nc2SCc2ccccc2)CC1
MIC (broth dilution): 16 µg/mL

N=c1sc(C(=O)c2ccc(Nc3cnccn3)cc2)nn1-c1ccccc1
MIC (broth dilution; ATCC10536): 50 µg/mL

CCN(CC)c1ccc(C=NNC(=O)c2ccc(Cl)cc2)c(O)c1
MIC (broth dilution; ATCC25922): > 256 µg/mL

c1ccc(CSc2nc3ccc(-c4ccccc4)cc3cc2CNCCC2CCN(C3CCCC3)CC2)cc1
MIC (broth dilution): 16 µg/mL

CCN1CCN(c2cc3c(cc2F)c(=O)c(C(=O)O)cn3C2CC2)CC1
MIC (broth dilution; ATCC25922): 0.0625 µg/mL

N#CC(C#N)=C1SC(C(=O)c2ccc(Nc3cnccn3)cc2)=NN1c1ccc([N+](=O)[O-])cc1
MIC (broth dilution; ATCC10536): 12.5 µg/mL

Cc1onc(-c2ccccc2)c1C(=O)N[C@@H]1C(=O)N2[C@@H]1SC(C)(C)[C@@H]2C(=O)O
MIC (broth dilution; ATCC25922): < 0.5 µg/mL

COc1cc2cc(CNCCC3CCN(C4CCCC4)CC3)c(SCc3ccccc3)nc2c(OC)c1OC
MIC (broth dilution): > 128 µg/mL

COc1ccc2ccc(O)c(/C=N/[C@H]3CCCC[C@H]3/N=C/c3c(O)cccc3F)c2c1
MIC (broth dilution): > 40 µM

O=C(O)c1cn(C2CC2)c2cc(N3CCNCC3)c(F)cc2c1=O
MIC (broth dilution; ATCC25922; 16 h): 0.1 µM

COc1ccc(N2N=C(C(C)=O)SC2=C(C#N)C(=O)c2ccc(Nc3cnccn3)cc2)cc1
MIC (broth dilution; ATCC10536): 6.25 µg/mL

Cc1ccc2[nH]nc(-c3nnc(Nc4ccc(C(F)(F)F)cc4)s3)c2c1
MIC (ATCC25922): 43.3 µg/mL

CCN(CC)c1ccc(C=NC(=O)c2ccc3ccccc3c2)c(O)c1
MIC (broth dilution; ATCC25922): > 256 µg/mL

Cc1ccc2[nH]nc(-c3nnc(Nc4ccc(Cl)cc4)s3)c2c1
MIC (ATCC25922): 81.7 µg/mL

CN1CCN(CCNCc2cc3ccccc3nc2SCc2ccccc2)CC1
MIC (broth dilution): 64 µg/mL
